Results on 16 molecules are retold here after PubChem BioAssay.

Assay [1] is described as follows: Her2 expression decrease, cell viability multiplex – SKBR3 breast tumor cells, AlphaScreen, ATP viability, primary screen (AID 461;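 active means Her2 level under about 52% in both replicate screens, with viability over 70% of control, limit read from the data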;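 on Her2 level: lower value means less Her2 protein in the cells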;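 on viability: percent of carrier control wells set as 100% viability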). To be noted: SKBR3 Her2 protein level, 18-24 h, measured here: SKBR3 viability, ATP luminescence, at 10 µM.
The target of assay [2] is Receptor tyrosine-protein kinase erbB-2 (Homo sapiens) (UniProt P04626). The assay is described as above. As to conditions: 18-24 h, at 10 µM, stronger effect = lower value.
A short description of assay [3]: reduced viability of SK-BR-3 breast cancer cells – cell-based, 24 h, human, pilot screen (AID 572;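 active means viability at or below 10% of carrier control in both of two separate runs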;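 further: compound exposure lasted between 18 and 24 h rather than exactly 24 h; 100% = carrier-treated control wells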). To be noted: SK-BR-3 viability, CellTiter-Glo luminescence, at 10 µM, stronger effect = lower value.
Assay [4] can be described thus: HUVEC growth inhibition – cell-based, human, primary screen (AID 575;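 active means viability at or below 30% in both replicate assays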;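 further: 100% = median of untreated cell wells with 0.1% DMSO on each plate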). As to conditions: HUVEC proliferation, CellTiter-Glo luminescence, 72 h; at 10 µM; stronger effect = lower value. In a few lines:
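System – primary HUVEC, no more than 12 passages · Medium – Low-serum (2% FBS) EBM, supplemented · Times – 72 h exposure, 37 °C, 5% CO2, 30 min RT equilibration · Measured by – luminescent ATP assay · Read-out – % viability relative to median vehicle-well signal on each plate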

Assay [5] can be described thus: H69AR cell proliferation blockers – human, duplicate replicates, primary screen (AID 580;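 active means viability at or under a set limit in both replicates, limit being median viability minus 3 SD, cut at about 48% in these data, passing the limit was not always enough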;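 further: 100% = mean luminescence of untreated wells and 0% = no signal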). As to conditions: H69AR lung tumor cells viability, ATP luminescence, 72 h; at 10 µM; stronger effect = lower value.
The nature of assay [6]: MRP1 drug-resistance reversers in H69AR cells – cell-based, doxorubicin co-treatment, pilot screen (AID 601;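 active means viability loss from added drug above about 55%, and viability with drug at most 40%, in both replicates, limit read from the data, passing the limit was not always enough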). To be noted: CellTiter-Glo, 72 h, at 10 µM; for differential viability (reversal): stronger effect = higher value.
Assay [7] in a line: yeast transport mutant growth inhibition pilot in 384-well plates, post-Golgi transport modulator project (AID 636; in the data active means inhibition above about 31%). To be noted: absorbance 615 nm, about 18 h, stronger effect = higher value.
Assay [8] can be described thus: growth suppression of yeast trafficking mutant, preliminary HTS, modulators of trafficking downstream of Golgi apparatus project, 1536-format plate, OD 615 nm (AID 637). As to conditions: yeast transport mutant growth, absorbance 615 nm, 18 h; stronger effect = higher value.
Setting [9] is: H69AR cells + 2 uM doxorubicin, measured here: viability with 2 uM doxorubicin, stronger effect = lower value.
[10] abbreviates: H69AR cells, compound alone cytotoxicity.

Each structure is given as a SMILES string. Active and inactive are the calls of the source. Unless noted, no stated cut-off is given here; in the data, active means inhibition above about 30%; inactive means the rest.

Sequence of Receptor tyrosine-protein kinase erbB-2 (Homo sapiens) (P04626 whole entry, looked up): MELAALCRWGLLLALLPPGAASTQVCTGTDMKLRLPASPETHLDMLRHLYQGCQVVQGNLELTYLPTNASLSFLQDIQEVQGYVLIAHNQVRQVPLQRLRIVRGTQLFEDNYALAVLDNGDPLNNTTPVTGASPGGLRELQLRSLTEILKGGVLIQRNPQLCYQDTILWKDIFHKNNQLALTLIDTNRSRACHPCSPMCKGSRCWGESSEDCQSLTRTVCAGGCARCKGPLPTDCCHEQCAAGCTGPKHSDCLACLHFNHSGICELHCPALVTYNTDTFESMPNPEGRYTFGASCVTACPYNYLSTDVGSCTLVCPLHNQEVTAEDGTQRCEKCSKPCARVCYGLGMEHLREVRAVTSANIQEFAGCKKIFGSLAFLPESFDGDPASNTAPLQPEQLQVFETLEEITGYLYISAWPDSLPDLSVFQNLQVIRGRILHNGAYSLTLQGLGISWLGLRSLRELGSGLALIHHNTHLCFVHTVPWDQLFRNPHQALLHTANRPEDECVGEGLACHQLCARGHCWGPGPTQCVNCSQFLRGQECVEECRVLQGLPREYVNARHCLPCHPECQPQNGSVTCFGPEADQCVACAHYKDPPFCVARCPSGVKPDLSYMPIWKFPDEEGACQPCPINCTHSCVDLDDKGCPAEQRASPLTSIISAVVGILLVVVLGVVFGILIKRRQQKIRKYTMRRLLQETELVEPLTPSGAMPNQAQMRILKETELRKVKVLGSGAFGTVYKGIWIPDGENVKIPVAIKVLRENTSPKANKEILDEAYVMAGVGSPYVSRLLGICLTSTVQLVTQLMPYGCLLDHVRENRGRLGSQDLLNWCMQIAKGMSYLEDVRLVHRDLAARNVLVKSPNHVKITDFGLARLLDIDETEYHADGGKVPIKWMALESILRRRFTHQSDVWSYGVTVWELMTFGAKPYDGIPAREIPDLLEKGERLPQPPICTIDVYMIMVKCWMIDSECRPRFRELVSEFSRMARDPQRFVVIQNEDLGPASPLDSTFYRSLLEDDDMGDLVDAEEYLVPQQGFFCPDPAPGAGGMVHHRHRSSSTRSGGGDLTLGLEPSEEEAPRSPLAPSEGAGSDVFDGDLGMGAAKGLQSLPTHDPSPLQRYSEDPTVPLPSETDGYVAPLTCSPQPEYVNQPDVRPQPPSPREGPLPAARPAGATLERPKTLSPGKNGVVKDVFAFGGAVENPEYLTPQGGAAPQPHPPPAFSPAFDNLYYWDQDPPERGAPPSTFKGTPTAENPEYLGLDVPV

Regarding `O=C(CSc1nnc2sc3ccccc3n12)c1ccco1`, the viability was 95% in assay [1]; 95% (inactive) in assay [3]; 118% (inactive) in assay [4]; 102% (inactive) in assay [5]; 85.3% in assay [6] (setting [9]); 102% in assay [6] (setting [10]). Besides, in assay [2], the Her2 level was 85.5% (inactive). The differential viability (reversal) in assay [6] (H69AR cells + 2 uM doxorubicin) was 16.9% (inactive). Moreover, the values for the inhibition in assay [7] and in assay [8] were -4.46% (inactive) and -6% (inactive), respectively.
For the molecule `CCOC(=O)C1=C(CC)Nc2ccccc2N=C1NC(=O)Cn1cnc2ccccc2c1=O`, the viability in assay [1] was 96%; in assay [3], 96% (inactive); in assay [4], 97.1% (inactive); in assay [5], 103% (inactive); in assay [6] (setting [9]) it was 82.3%; in assay [6] (setting [10]), 103%. Besides, the Her2 level in assay [2] is 80.5% (inactive). In assay [6] (H69AR cells + 2 uM doxorubicin), the differential viability (reversal) is 20.2% (inactive). The inhibition in assay [7] is -5.07% (inactive); in assay [8] it was 2.9% (inactive).
On to `CCN(CC)C(=O)CSc1nc2ccccc2c(=O)n1CCC(=O)NCc1ccc(F)cc1`, for which the viability in assay [1] was 93%; in assay [3], 93% (inactive); in assay [4], 98.3% (inactive); in assay [5], 92.7% (inactive); in assay [6] (setting [9]) it was 89.6%; in assay [6] (setting [10]), 92.7%. In addition, the Her2 level in assay [2] was 105% (inactive). Also, the differential viability (reversal) in assay [6] (H69AR cells + 2 uM doxorubicin) was 3.08% (inactive). The inhibition is 4.34% (inactive) in assay [7] and 20.2% (inactive) in assay [8].
Regarding `CC(C)N(C(=O)CSc1nnc(-c2cc3ccccc3cc2O)n1Cc1ccco1)C(C)C`, the viability is 90.5% in assay [1]; 90.5% (inactive) in assay [3]; 66.4% (inactive) in assay [4]; 83.4% (inactive) in assay [5]; 81.9% in assay [6] (setting [9]); 83.4% in assay [6] (setting [10]). In addition, in assay [2], the Her2 level is 76% (inactive). Also, the differential viability (reversal) in assay [6] (H69AR cells + 2 uM doxorubicin) is 1.54% (inactive). Further, the inhibition in assay [7] is -5.81% (inactive); in assay [8], -0.66% (inactive).
As to `CCOCCCNS(=O)(=O)c1ccc2c(c1)oc(=O)n2CC(=O)OCC`, the viability was 107% in assay [1]; 107% (inactive) in assay [3]; 104% (inactive) in assay [4]; 94.3% (inactive) in assay [5]; 103% in assay [6] (setting [9]); 94.3% in assay [6] (setting [10]). Also, the Her2 level in assay [2] was 98.5% (inactive). Also, the differential viability (reversal) in assay [6] (H69AR cells + 2 uM doxorubicin) was -8.29% (inactive). Further, the inhibition in assay [7] was -4.74% (inactive); in assay [8], -1.27% (inactive).
For `O=c1cc(-c2ccccc2)[nH]c2nc3ccccc3n12`, the viability in assay [1] is 90.5%; in assay [3], 90.5% (inactive); in assay [4], 35.5% (inactive); in assay [5] it was 9.48% (active); in assay [6] (setting [9]), 58.8%; in assay [6] (setting [10]), 9.48%. Besides, the Her2 level in assay [2] was 60.5% (inactive). Moreover, the differential viability (reversal) in assay [6] (H69AR cells + 2 uM doxorubicin) was -49.3% (inactive). Besides, the inhibition in assay [7] is -2.76% (inactive); in assay [8], -2.73% (inactive).
`COc1ccc2cc(C#N)c(NC(C)C)nc2c1`: the viability in assay [1] was 90.5%; in assay [3] it was 90.5% (inactive); in assay [4] it was 90.8% (inactive); in assay [5], 75.4% (inactive); in assay [6] (setting [9]), 81.4%; in assay [6] (setting [10]) it was 75.4%. The Her2 level in assay [2] is 63% (inactive). Further, the differential viability (reversal) in assay [6] (H69AR cells + 2 uM doxorubicin) was -6.05% (inactive). The inhibition is -2.76% (inactive) in assay [7] and 2.91% (inactive) in assay [8].
With `CCOC(=O)c1ccc(NC(=O)CCNc2c(N3CCCC3)c(=O)c2=O)cc1`, the viability in assay [1] was 104%; in assay [3], 104% (inactive); in assay [4] it was 91.6% (inactive); in assay [5], 98.3% (inactive); in assay [6] (setting [9]) it was 98%; in assay [6] (setting [10]), 98.3%. For the same molecule, the Her2 level in assay [2] was 96.5% (inactive). In assay [6] (H69AR cells + 2 uM doxorubicin), the differential viability (reversal) is 0.27% (inactive). In addition, the inhibition in assay [7] is -2.5% (inactive); in assay [8] it was 0.18% (inactive).
Consider `C=CCn1c(-c2ccc(OC)cc2)nc2ccccc21`, for which the viability is 118% in assay [1]; 118% (inactive) in assay [3]; 110% (inactive) in assay [4]; 95.5% (inactive) in assay [5]; 90.8% in assay [6] (setting [9]); 95.5% in assay [6] (setting [10]). For the same molecule, in assay [2], the Her2 level is 99.5% (inactive). In addition, in assay [6] (H69AR cells + 2 uM doxorubicin), the differential viability (reversal) was 4.69% (inactive). In addition, the inhibition in assay [7] was -4.27% (inactive); in assay [8], 3.71% (inactive).
For the molecule `Cc1cc(=O)n(CC(C)C)c(O)c1C#N`, the viability in assay [1] is 106%; in assay [3], 106% (inactive); in assay [4], 99.4% (inactive); in assay [5] it was 104% (inactive); in assay [6] (setting [9]) it was 104%; in assay [6] (setting [10]), 104%. Also, the Her2 level in assay [2] is 98% (inactive). The differential viability (reversal) in assay [6] (H69AR cells + 2 uM doxorubicin) was 0.33% (inactive). The inhibition in assay [7] is 0.53% (inactive); in assay [8], 5.08% (inactive).
Consider `CCCCCn1c(CN2CCN(C)CC2)nc2c1c(=O)n(C)c(=O)n2C`, for which the viability is 103% in assay [1]; 103% (inactive) in assay [3]; 98.4% (inactive) in assay [4]; 85.9% (inactive) in assay [5]; 92.5% in assay [6] (setting [9]); 85.9% in assay [6] (setting [10]). In assay [2], the Her2 level was 103% (inactive). The differential viability (reversal) in assay [6] (H69AR cells + 2 uM doxorubicin) is -6.67% (inactive). For the same molecule, the inhibition was -3.87% (inactive) in assay [7] and -2.67% (inactive) in assay [8].
Consider `Cc1cc(C)c2c(CC(=O)NCc3ccco3)coc2c1`, for which the viability is 94% in assay [1]; 94% (inactive) in assay [3]; 71.3% (inactive) in assay [4]; 91.1% (inactive) in assay [5]; 89.8% in assay [6] (setting [9]); 91.1% in assay [6] (setting [10]). Besides, the Her2 level in assay [2] was 81.5% (inactive). In addition, the differential viability (reversal) in assay [6] (H69AR cells + 2 uM doxorubicin) was 1.32% (inactive). The inhibition is -6.27% (inactive) in assay [7] and -6.03% (inactive) in assay [8].
For `CCCC1(C(=O)OCC)NC(c2ccc(N(C)C)cc2)C2C(=O)N(c3ccccc3)C(=O)C21` (stereo not given), the viability was 109% in assay [1]; 109% (inactive) in assay [3]; 99.2% (inactive) in assay [4]; 97.2% (inactive) in assay [5]; 93.5% in assay [6] (setting [9]); 97.2% in assay [6] (setting [10]). Also, the Her2 level in assay [2] was 99% (inactive). Also, the differential viability (reversal) in assay [6] (H69AR cells + 2 uM doxorubicin) is 3.73% (inactive). In addition, the inhibition in assay [7] was -7.11% (inactive); in assay [8] it was -6.03% (inactive).
As to `COc1ccc(-n2nc(C(=O)Nc3ccc4c(c3)OCO4)c3c4ccccc4n(C)c3c2=O)cc1`, the viability in assay [1] is 99%; in assay [3] it was 99% (inactive); in assay [4] it was 98% (inactive); in assay [5], 92.6% (inactive); in assay [6] (setting [9]), 104%; in assay [6] (setting [10]), 92.6%. The Her2 level in assay [2] is 88.5% (inactive). In addition, the differential viability (reversal) in assay [6] (H69AR cells + 2 uM doxorubicin) was -10.9% (inactive). The figures for the inhibition in assay [7] and in assay [8] were -3.03% (inactive) and -1.45% (inactive), respectively.
As for `O=C(Nc1nc(-c2ccccc2)cs1)C1CCCCN1S(=O)(=O)c1ccccc1` (stereo not given), the viability in assay [1] is 100%; in assay [3], 100% (inactive); in assay [4] it was 71.5% (inactive); in assay [5], 73.8% (inactive); in assay [6] (setting [9]), 92%; in assay [6] (setting [10]), 73.8%. The Her2 level in assay [2] was 80% (inactive). For the same molecule, in assay [6] (H69AR cells + 2 uM doxorubicin), the differential viability (reversal) was -18.2% (inactive). In addition, the inhibition in assay [7] was -0.13% (inactive); in assay [8], 11.4% (inactive).
On to `CN(C)C(=O)N1CCCC(C(=O)NCc2ccccc2)C1` (stereo not given), for which the viability is 89% in assay [1]; 89% (inactive) in assay [3]; 102% (inactive) in assay [4]; 87.8% (inactive) in assay [5]; 107% in assay [6] (setting [9]); 87.8% in assay [6] (setting [10]). For the same molecule, the Her2 level in assay [2] was 92% (inactive). The differential viability (reversal) in assay [6] (H69AR cells + 2 uM doxorubicin) is -18.9% (inactive). For the same molecule, the figures for the inhibition in assay [7] and in assay [8] were 1.92% (inactive) and 4.5% (inactive), respectively.
